Screens from PubChem.
The full list was thinned out, with hits kept by preference.
MPTP block: blocks calcium-induced mitochondrial swelling; isolated mouse mitochondria, Ca2+ swelling absorbance, 30 min; inhibition, % at 10 µM; hit rate 1.4% among 360,000; AID 602449;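 active means inhibition of 50% or more, scaled per plate between neutral and stimulator controls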;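 further: 0% = DMSO wells given calcium and 100% = 1 mM EGTA wells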
T cruzi repl: blocks replication of Trypanosoma cruzi; T. cruzi beta-gal in NIH3T3, luminescence, 90 h; inhibition, % (test concentration not listed); hit rate 1.4% among 300,000; AID 1885;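 active means mean inhibition across valid replicates above about 55%, limit read from the data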;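 further: signal also drops with host cell toxicity which is not excluded here; 0% = plate median of DMSO wells and 100% = zero luminescence signal; higher percent means less beta-gal luminescence so fewer parasites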
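System: Mouse NIH/3T3 fibroblasts infected with β-gal-expressing T. cruzi Tulahuen C4 | Quantity: NIH/3T3 cells, 5,000 per well | Reagent: 5000 reporter trypomastigotes per well | Dosing: Compound pinned at 50 nL/well, DMSO | Schedule: 3 h host attachment, then at least 90 h co-culture | Detection: GalScreen luminescence, 60 min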
DTT redox prof: compounds producing H2O2 with reducing agent – biochemical, NIH compound library profiling, artefact control for MLSCN library redox annotation, primary screen; DTT-dependent redox cycling H2O2, phenol red/HRP absorbance; 100% = 100 µM peroxide control, 0% = buffer; activation, % at 10 µM; hit rate 0.03% among 200,000;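 active means activation of at least 50% relative to the plate's high and low controls in the primary single-dose screen; inactive means activation below 50%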;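 further: compound incubated with DTT at 0.8 mM final as the reducing agent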
Lmaj promast: reduces viability of Leishmania major promastigotes; resazurin fluorescence viability; inhibition, % at 10 µM; hit rate 9% among 200,000; in the data active means inhibition above about 50%;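 further: promastigotes grown with compound for 44 hours at 28 °C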
Lipid droplet: hepatic lipid droplet formation modulation; AML12 mouse hepatocytes, oleate lipid droplets, BODIPY imaging; inhibition, % at 6.5 µM; hit rate 0.4% among 240,000;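 active means lipid droplet intensity inhibited by at least 50%, with more than 500 cells counted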
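Test system: AML12 hepatocytes (mouse); reagent: oleate loading, 100 µM; dosing: one dose, 6.5 µM compound; incubation: overnight exposure; signal: fluorescence imaging, 20x objective, two fields per well; read-out basis: % inhibition of corrected integrated BODIPY droplet signal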
Rh123 counter: membrane potential counter-screen of mitochondrial pore inhibitors. AID 624504. hit rate 78% among 5,000. isolated mitochondria, Rhodamine 123 fluorescence. inhibition, % at 10 µM. shares compounds with MPTP block; in the data active means inhibition above about 22%;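 further: 0% = DMSO vehicle and 100% = positive control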
MPTP swell DR: dose response confirmation of mitochondrial permeability transition pore inhibitors; hit rate 58% among 780; isolated mitochondria swelling, absorbance; IC50, µM; shares compounds with MPTP block; in the data active means IC50 below about 20 µM
MPTP cs DR: counter-screen for mitochondrial permeability transition pore inhibitors, dose response; IC50, µM; isolated mitochondria counterscreen, fluorescence read-out; AID 651564; shares compounds with MPTP block; hit rate 49% among 780; in the data active means IC50 below about 80 µM
Numbers without * were called inactive; x = not tested or not shown; + = active, no number.

SMILES | MPTP block | T cruzi repl | DTT redox prof | Lmaj promast | Lipid droplet | Rh123 counter | others
CCCCCCCCCCn1ccc(=N)cc1 | 65* | 77* | x | x | -19 | 90*
CCc1ccc(NC(=O)[C@H](Cc2c[nH]c3ccccc23)NC(=O)[C@@H]2Cc3ccccc3CN2)cc1 | 72* | -5 | x | x | 7 | -16 | MPTP swell DR=7.6*;MPTP cs DR=>80
O=C(O)c1ccc(-n2c(/C=C/c3ccccc3)nc3ccccc3c2=O)cc1 | 1 | 6 | x | x | 1 | x
CC(=O)c1cn(CCOc2cc(C)ccc2C)c2ccccc12 | 97* | 23 | x | x | -40 | 83*
COC(=O)c1cc(NC(=O)Nc2cccc(Cl)c2)ccc1Cl | 90* | 42 | -5 | 71* | x | 73*
O=C(NCC1CCCO1)c1sc(=S)n2c1[nH]c(=O)c1ccc(C(=O)N3CCCCC3)cc12 (stereo not drawn) | 2 | -9 | 0 | 5 | x | x
O=C(NCc1ccco1)c1cc([N+](=O)[O-])ccc1Cl | 0 | 12 | -2 | 4 | 6 | x
O=C(Cc1cccc(NC(=O)C2CCCN(C(=O)CCc3ccccc3)C2)c1)Nc1ccc(C(=O)N2CCOCC2)cc1 (stereo not drawn) | 5 | x | x | x | x | x
CC(C)=CCc1c(O)cc2oc3c(CC=C(C)C)c(O)c(O)c(CC=C(C)C)c3c(=O)c2c1O | 92* | 40 | x | x | 5 | 7
CC(=O)C(C(c1ccccc1)N1CCCc2ccccc21)N1CCOCC1 (stereo not drawn) | 4 | x | x | x | x | x
O=[N+]([O-])c1ccc2nc(/C=C/c3ccc(Cl)cc3)[nH]c2c1 | 90* | 18 | -3 | 16 | x | 80*
C/C(=C\c1ccccc1)C(=O)c1c(C)cc(C)[nH]c1=O | 0 | -22 | 0 | 20 | 3 | x
Cc1ccc(C(=O)NCCCN2CCOCC2)c(C)c1 | 0 | -2 | x | x | 5 | x
COc1ccc(SCCC(=O)NCc2ccncc2)cc1 | 2 | x | x | x | 2 | x
CC1CCCC(NC(=O)COC(=O)c2cccs2)C1C (stereo not drawn) | 0 | x | x | x | x | x
OCc1nc2nc(Cl)c(Cl)nc2[nH]1 | -2 | -7 | x | x | 3 | x
O=[N+]([O-])c1cc(S(=O)(=O)Nc2cccc(C(F)(F)F)c2)ccc1-n1nnc2ccccc21 | 92* | -7 | 0 | 3 | 9 | 84*
CC(C)OCCCNC(=O)c1cn(C)c2ccc(S(=O)(=O)N3CCCC3)cc2c1=O | 2 | -2 | x | x | 8 | x
CCCCNC(=S)Nc1ccc([N+](=O)[O-])cc1 | 95* | 13 | 0 | 49 | 12 | 89*
Cc1ccc(-c2nnc(Nc3ccc4c(c3)OCO4)c3ccccc23)cc1S(N)(=O)=O | 56* | 25 | 0 | 22 | -5 | -7 | MPTP swell DR=>100;MPTP cs DR=>80
COc1ccc2nc(C)cc(N/N=C/c3cccc(OC)c3O)c2c1 | 2 | 18 | x | x | 7 | x
O=C(Nc1ccccc1)Nc1cc(OCC(F)(F)F)cc(OCC(F)(F)F)c1 | 77* | 87* | -1 | 100* | -8 | 63*
COCCCNC(=O)c1c(N)n(/N=C/c2cccnc2)c2nc3ccccc3nc12 | + | 1 | -1 | 14 | 14 | -2
O=[N+]([O-])c1ccc(N/N=C/c2sc(N3CCOCC3)nc2-c2ccccc2)c(S(=O)(=O)Nc2ccc(Cl)cc2)c1 | 86* | 84* | -1 | 66* | -24 | 76*
O=C(CSc1cccc[n+]1[O-])NN(c1ccccc1)c1ccccc1 | -1 | -2 | x | x | -26 | x
CC(=O)c1ccc(S(=O)(=O)NC2CC(=O)N(c3cccc(F)c3)C2)cc1 (stereo not drawn) | -2 | -8 | x | x | x | x
CC(=NNC(=S)Nc1ccc(C)cc1)c1ccccn1 | 10 | x | x | x | x | x
CC(C)(C)c1nc(N2CCN(C(=O)c3ccco3)CC2)c2nnn(Cc3ccccc3)c2n1 | 54* | 26 | 2 | 35 | x | 69*
